Tests used:
advanced solid tumors = assay: Tumor response; format: in vivo, human
Procedure, shortened: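 Patients with previously treated advanced solid tumours were enrolled in an open-label 3+3 escalation. The test compound was given as an oral liquid (100 mg/mL in lecithin/propylene glycol/PEG/TPGS vehicle) once daily, ≥2 h from meals, in 28-day cycles. CT/MRI was scored by RECIST v1.1 (CR/PR/SD/PD) every 8 weeks (±7 d) until progression, discontinuation or consent withdrawal. SD duration was counted in cycles.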

[1] = test system: patients with previously treated, advanced solid tumors; assay: Phase 1 dose escalation study: safety and tolerability; format: in vivo, human
[2] = Plasma pharmacokinetics of SLC-0111 after single and repeated dosing; format: in vivo, human; details: for AUC(0-t) / Tmax: human, plasma, oral; for AUC(0-t): AUC(0-24), Day 1, mean; for Tmax: range of cohort means
rats = assay: GLP 28-day toxicology study in rats; format: in vivo, rat; details: highest dose tested in rats, 28-day GLP

NS(=O)(=O)c1ccc(NC(=O)Nc2ccc(F)cc2)cc1 [SLC-0111, 4-[(4-fluorophenyl)carbamoyl]amino-benzene sulfonamide]
Objective responses (advanced solid tumors; all cohorts): no objective responses were observed
Stable disease maintained, number of 28-day cycles (advanced solid tumors; cohort 1 (500 mg), one patient with sarcoma of spine): 10 cycles
Stable disease up to cycle (advanced solid tumors; cohort 3 (2000 mg), one patient with colorectal cancer): ≤ 7
Prolonged stable disease (SD), duration (advanced solid tumors; observed in 2 patients): > 24 weeks
Dose-limiting toxicities (in words) ([1]; 500, 1000 and 2000 mg, cycle 1, 10 evaluable patients): No protocol defined DLTs were observed
Hypophosphatemia, Grade of the grade 3-4 events (CTCAE) ([1]; Cohort 1 (500 mg)): 3
Fatigue, Grade of the grade 3-4 events (CTCAE) ([1]; Cohort 2 (1000 mg)): 3
Pulmonary embolism (SAE), Grade (CTCAE) ([1]; Cohort 2 (1000 mg)): 3
Alanine Transaminase, Grade of the grade 3-4 events (CTCAE) ([1]; Cohort 3 (2000 mg)): 3
Clostridium entercolitis (SAE), Grade (CTCAE) ([1]; Cohort 3 (2000 mg)): 3
Fatigue, Grade of the grade 3-4 events (CTCAE) ([1]; Cohort 3 (2000 mg)): 3
Hepatobiliary disorder (SAE), Grade (CTCAE) ([1]; Cohort 3 (2000 mg)): 3
Hypophosphatemia, Grade of the grade 3-4 events (CTCAE) ([1]; Cohort 3 (2000 mg)): 3
Total treatment emergent AEs reported over the course of the study ([1]; all cohorts, 17 patients): 184
Treatment emergent AEs considered related to SLC-0111 ([1]; all cohorts, 17 patients): 91
SAEs recorded across the entire study group ([1]; all cohorts, only hepatobiliary disorder drug related): Three
Tolerability (in words) ([1]; doses of 1000 mg daily or below): generally well tolerated
Maximum tolerated dose ([1]; doses up to 2000 mg daily): not established
Recommended phase II dose (RP2D) ([1]; oral liquid formulation, once daily): 1000 mg/day
Day 28/Day 1 AUC(0-24) ratio ([2]; 500 mg/d): 2.01±0.879
Day 28/Day 1 Cmax±SD ratio ([2]; 500 mg/d): 1.32±0.298
Day 28/Day 1 AUC(0-24) ratio ([2]; 1000 mg/d): 1.47±1.42
Day 28/Day 1 Cmax±SD ratio ([2]; 1000 mg/d): 1.17±1.02
Day 28/Day 1 AUC(0-24) ratio ([2]; 2000 mg/d): 2.18±0.247
Day 28/Day 1 Cmax±SD ratio ([2]; 2000 mg/d): 3.70±4.30
Dose proportionality of exposure (in words) ([2]; Cmax and AUC(0-24), days 1 and 28, 500-2000 mg): generally dose proportional
AUC(0-t) ([2]; 500 mg, 500 mg, N=3): 33000 ng·h/mL
AUC(0-t) ([2]; 1000 mg, 1000 mg, N=3): 70000 ng·h/mL
AUC(0-t) ([2]; 2000 mg, 2000 mg, N=2): 94000 ng·h/mL
Tmax ([2]; Day 1, 500-2000 mg cohorts): 2.46 to 6.05 h
Tmax ([2]; Day 28, 500-2000 mg cohorts): 2.61 to 5.02 h
Severe toxic dose in 10% (STD10) of treated rodents (rats): 500 mg/kg/day

— PMC7323835 (American Journal of Clinical Oncology, 2020)
